Laboratory results: ChEMBL document CHEMBL4312018, “Novel benzimidazole phosphonates as potential inhibitors of protein prenylation” (Bioorg Med Chem Lett, 2019)
The source made the active and inactive calls.

Key:
[1] = molecular target: T1, Farnesyl pyrophosphate synthase (Homo sapiens, UniProt P14324); assay: Inhibition of FDPS (unknown origin) using [14C] IPP and GPP as substrate preincubated for 10 mins followed by substrate addition and measured after 30 min by liquid scintillation counting method
T1 sequence (P14324 whole entry): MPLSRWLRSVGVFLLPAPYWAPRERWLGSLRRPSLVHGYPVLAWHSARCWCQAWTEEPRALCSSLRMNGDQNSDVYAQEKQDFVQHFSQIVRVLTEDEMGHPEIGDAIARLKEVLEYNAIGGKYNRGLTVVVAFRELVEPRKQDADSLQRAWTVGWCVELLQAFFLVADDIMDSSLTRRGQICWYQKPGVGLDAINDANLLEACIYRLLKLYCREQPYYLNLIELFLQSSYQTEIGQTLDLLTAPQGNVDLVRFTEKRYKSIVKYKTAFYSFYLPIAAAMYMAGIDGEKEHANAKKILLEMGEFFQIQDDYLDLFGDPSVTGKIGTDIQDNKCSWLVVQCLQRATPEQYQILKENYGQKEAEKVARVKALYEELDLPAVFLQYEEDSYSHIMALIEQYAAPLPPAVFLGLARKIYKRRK

[2] = molecular target: T2, Geranylgeranyl transferase type I (Homo sapiens) (UniProt P49354+P53609); assay: Inhibition of GGtase-1 in human RPMI8226 cells assessed as disruption of Rap1a geranylgeranylation at 10 to 100 uM after 48 hrs in presence lovastatin by immunoblot analysis; type: cell-based
Summary of the method: (§1)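 Whole-cell lysates were then immunoblotted for H-Ras and unmodified Rap1a, using an antibody specific to the unprenylated protein. β-tubulin was the loading control.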

[3] = molecular target: Protein farnesyltransferase (Rattus norvegicus, UniProt Q02293+Q04631); assay: Inhibition of recombinant rat FTase expressed in Escherichia coli using dansyl-GCVLS as substrate after 1.5 hrs by spectrofluorimetric analysis
[4] = molecular target: T3, Geranylgeranyl transferase type-2 (Rattus norvegicus, UniProt Q08602+Q08603); assay: Inhibition of recombinant rat RabGGTase expressed in Escherichia coli using Rab7 as substrate and [3H]geranylgeranyl pyrophosphate after 20 mins by liquid scintillation analysis
T3 sequence (Q08603 whole entry): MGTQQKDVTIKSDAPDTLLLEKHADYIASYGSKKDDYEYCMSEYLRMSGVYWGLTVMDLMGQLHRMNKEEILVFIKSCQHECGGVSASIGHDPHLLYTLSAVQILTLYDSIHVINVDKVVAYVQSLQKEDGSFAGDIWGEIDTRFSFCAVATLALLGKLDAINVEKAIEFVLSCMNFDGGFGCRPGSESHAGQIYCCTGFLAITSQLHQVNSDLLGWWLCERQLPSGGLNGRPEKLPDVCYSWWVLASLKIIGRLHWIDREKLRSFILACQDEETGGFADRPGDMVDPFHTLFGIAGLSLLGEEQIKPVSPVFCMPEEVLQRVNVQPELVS
T3 sequence (Q08602 whole entry): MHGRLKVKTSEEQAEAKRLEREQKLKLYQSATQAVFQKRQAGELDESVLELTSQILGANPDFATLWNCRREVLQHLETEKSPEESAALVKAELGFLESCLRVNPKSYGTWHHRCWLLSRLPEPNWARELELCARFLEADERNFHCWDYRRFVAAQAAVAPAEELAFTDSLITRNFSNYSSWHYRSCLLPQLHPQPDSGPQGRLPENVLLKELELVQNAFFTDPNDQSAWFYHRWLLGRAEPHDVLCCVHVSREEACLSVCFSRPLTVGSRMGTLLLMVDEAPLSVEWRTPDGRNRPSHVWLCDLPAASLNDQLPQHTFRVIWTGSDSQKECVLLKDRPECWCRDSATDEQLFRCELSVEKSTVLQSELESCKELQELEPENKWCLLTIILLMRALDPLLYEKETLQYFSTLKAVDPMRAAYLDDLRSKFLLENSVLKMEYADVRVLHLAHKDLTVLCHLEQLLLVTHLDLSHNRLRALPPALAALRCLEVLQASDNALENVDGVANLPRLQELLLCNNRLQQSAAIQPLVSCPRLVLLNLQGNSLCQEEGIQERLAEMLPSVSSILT

[5] = molecular target: T4, Geranylgeranyl pyrophosphate synthase (Homo sapiens, UniProt O95749); assay: Inhibition of GGDPS (unknown origin) using [14C] IPP and FPP as substrate preincubated for 10 mins followed by substrate addition and measured after 30 min by liquid scintillation counting method
T4 sequence (O95749 whole entry): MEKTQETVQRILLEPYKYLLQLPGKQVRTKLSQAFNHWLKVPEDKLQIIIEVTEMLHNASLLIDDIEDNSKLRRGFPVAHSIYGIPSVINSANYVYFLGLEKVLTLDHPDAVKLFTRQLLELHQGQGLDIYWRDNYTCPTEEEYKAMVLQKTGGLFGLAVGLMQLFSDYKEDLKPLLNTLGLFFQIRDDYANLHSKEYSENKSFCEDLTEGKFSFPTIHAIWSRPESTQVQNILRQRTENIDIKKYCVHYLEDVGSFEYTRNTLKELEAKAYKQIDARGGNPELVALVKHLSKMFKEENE

[6] = molecular target: geranylgeranyltransferase type-I (Rattus norvegicus, UniProt P53610+Q04631); assay: Inhibition of recombinant rat GGtase-1 expressed in Escherichia coli using dansyl-GCVLL as substrate after 1.5 hrs by spectrofluorimetric analysis
[7] = molecular target: T5, Protein farnesyltransferase (Homo sapiens) (UniProt P49354+P49356); assay: Inhibition of FTase in human RPMI8226 cells assessed as disruption of H-ras farnesylation at 10 to 100 uM incubated for 48 hrs by immunoblot analysis; type: cell-based
[8] = molecular target: T6, Geranylgeranyl transferase type-2 (Homo sapiens) (UniProt P53611+Q92696); assay: Inhibition of GGtase-2 in human cells assessed as minimum effective dose causing => 20% decrease in Rab6 level after 48 hrs by immunoblot analysis; type: cell-based
Summary of the method: (§2)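 The lowest effective concentration in RPMI-8226 cells after 48 h requires both criteria below: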

[9] = molecular target: T2, Geranylgeranyl transferase type I (Homo sapiens); assay: Inhibition of GGtase-1 in human RPMI8226 cells assessed as disruption of Rap1a geranylgeranylation at 10 to 100 uM incubated for 48 hrs by immunoblot analysis; type: cell-based
[10] = molecular target: T5, Protein farnesyltransferase (Homo sapiens); assay: Inhibition of FTase in human RPMI8226 cells assessed as disruption of H-ras farnesylation at 10 to 100 uM after 48 hrs in presence of lovastatin by immunoblot analysis; type: cell-based; summary of the method: as §1
[11] = molecular target: T6, Geranylgeranyl transferase type-2 (Homo sapiens); assay: Inhibition of GGtase-2 in human RPMI8226 cells assessed as accumulation of intracellular lambda light chain level at 10 to 100 uM after 48 hrs by immunoblot analysis; type: cell-based
[12] = molecular target: T7, Farnesyl pyrophosphate synthase (Homo sapiens) (UniProt P14324)
T7 sequence (whole entry): T1 sequence (P14324 whole entry)

[13] = molecular target: T7, Farnesyl pyrophosphate synthase (Homo sapiens); remark: listed apart in the source
[14] = molecular target: T6, Geranylgeranyl transferase type-2 (Homo sapiens); assay: Inhibition of GGtase-2 in human cells assessed as minimum effective dose required for increase in intracellular lambda chain level after 48 hrs by ELISA; type: cell-based; summary of the method: as §2
[15] = molecular target: T6, Geranylgeranyl transferase type-2 (Homo sapiens); assay: Inhibition of GGtase-2 in human cells assessed as decrease in Rab6 level at =< 5 mM after 48 hrs by immunoblot analysis relative to control; type: cell-based
Summary of the method: (§3)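 After 48 h treatment, RPMI-8226 cells were extracted with Triton X-114 to give a detergent (membrane) fraction, which was immunoblotted for Rab6. Rab6 band density was normalized to calnexin and expressed relative to untreated cells. Blots are representative of three independent studies.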

[16] = molecular target: T7, Farnesyl pyrophosphate synthase (Homo sapiens); assay: Inhibition of FDPS in human RPMI8226 cells assessed as unmodified Rap1a level at =< 5 mM after 48 hrs by immunoblot analysis; type: cell-based
Summary of the method: (§4)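 RPMI-8226 cells were exposed for 48 h. The lowest effective concentration counts only when two read-outs agree. Unmodified Rap1a must be visible on immunoblot of whole-cell lysate, using an antibody that detects only unmodified protein.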

[17] = molecular target: T6, Geranylgeranyl transferase type-2 (Homo sapiens); assay: Inhibition of GGtase-2 in human cells assessed as increase in intracellular lambda chain at =< 5 mM level after 48 hrs by ELISA; type: cell-based
Summary of the method: (§5)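 RPMI-8226 cells were incubated 48 h with the compound or medium alone. Intracellular lambda light chain was quantified by ELISA and expressed as percent of untreated control (mean ± SD, n=3). Significance versus control was judged by t-test, p<0.05.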

[18] = molecular target: T7, Farnesyl pyrophosphate synthase (Homo sapiens); assay: Inhibition of FDPS in human RPMI8226 cells assessed as increase in intracellular lambda chain level at =< 5 mM after 48 hrs by ELISA; type: cell-based
Summary of the method: (§6)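 RPMI-8226 cells were exposed for 48 h, and intracellular lambda light chain was measured by ELISA as percent of untreated control. The lowest effective concentration also requires unmodified Rap1a to be visible on whole-cell-lysate immunoblot with an unmodified-specific antibody. The ELISA rise must be statistically significant.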

[19] = molecular target: T5, Protein farnesyltransferase (Homo sapiens); assay: Inhibition of FTase in human RPMI8226 cells assessed as disruption of H-ras farnesylation after 48 hrs by immunoblot analysis; type: cell-based
[20] = molecular target: T7, Farnesyl pyrophosphate synthase (Homo sapiens); assay: Inhibition of FDPS in human RPMI8226 cells assessed as unmodified Rap1a level at =< 1 mM after 48 hrs by immunoblot analysis; type: cell-based; summary of the method: as §4
[21] = molecular target: T6, Geranylgeranyl transferase type-2 (Homo sapiens); assay: Inhibition of GGtase-2 in human RPMI8226 cells assessed as decrease in Rab6 level at =< 1 mM after 48 hrs by immunoblot analysis relative to control; type: cell-based; summary of the method: as §3
[22] = molecular target: T7, Farnesyl pyrophosphate synthase (Homo sapiens); assay: Inhibition of FDPS in human RPMI8226 cells assessed as increase in intracellular lambda chain level at =< 1mM after 48 hrs by ELISA; type: cell-based; summary of the method: as §6
[23] = molecular target: T6, Geranylgeranyl transferase type-2 (Homo sapiens); assay: Inhibition of GGtase-2 in human RPMI8226 cells assessed as increase in intracellular lambda chain at =< 1 mM level after 48 hrs by ELISA; type: cell-based; summary of the method: as §5
[24] = molecular target: T2, Geranylgeranyl transferase type I (Homo sapiens); assay: Inhibition of GGtase-1 in human RPMI8226 cells assessed as disruption of Rap1a geranylgeranylation after 48 hrs immunoblot analysis; type: cell-based

Row | SMILES | IC50 [1] [µM] | IC50 [3] [µM] | IC50 [4] [µM] | IC50 [5] [µM] | IC50 [6] [µM] | LED [8] [mM] | further results
1 | O=P(O)(O)C(Cn1cnc2ccccc21)P(=O)(O)O | 0.024 | 830 | > 1000 | 20.5 | > 1000 | 0.025 | inhibition [2]: Active; inhibition [7]: Active; inhibition [9]: Active; inhibition [10]: Active; inhibition [11]: Active
2 | CC(Cn1cnc2ccccc21)(C(=O)O)P(=O)(O)O (stereo not given) | > 100 | > 1000 | 810 | > 100 | > 1000 | 5 | LED [12]: 5 mM; LED [13]: 5 mM; LED [14]: 5 mM
3 | Cc1cc2ncn(CC(C(=O)O)P(=O)(O)O)c2cc1C (stereo not given) | > 100 | > 1000 | > 1000 | > 100 | > 1000 |  | inhibition [15]: inactive; inhibition [16]: inactive; inhibition [17]: inactive; inhibition [18]: inactive
4 | CC(Cn1cnc2ccccc21)(P(=O)(O)O)P(=O)(O)O | 1 | > 1000 | > 1000 | > 100 | > 1000 |  | inhibition [19]: inactive; inhibition [20]: inactive; inhibition [21]: inactive; inhibition [22]: inactive; inhibition [23]: inactive; inhibition [24]: inactive
